{
  "source": "paper PMC6944740",
  "about": "(Alzheimer's & Dementia : Translational Research & Clinical …, 2019)",
  "key": {"[1]": {"system": "SN mice", "format": "in vivo, Kunming mouse", "details": "200 μL of 20 μM intracardiac weekly, versus untreated SN mice"}, "[2]": {"experiment": "5-YHEDA immunohistochemical staining of brain slices after cardiac injection", "format": "in vivo, mouse", "details": "mice, intracardiac injection", "method_in_brief": "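Fixed brain slices were blocked in 0.1% BSA/PBS (w/v) for 1 h, then given anti-peptide mouse serum at 4°C overnight. The serum was raised in normal mice injected weekly with peptide plus incomplete Freund adjuvant (s.c. or i.p.) for 2 months. After washing, slices took HRP goat anti-mouse IgG for 2 h, then DAB development.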"}, "[3]": {"experiment": "Solubility of the oligomer", "format": "physicochemical", "details": "dissolved in distilled water at 1 mg/mL"}, "[4]": {"system": "SH-sy5y cells", "experiment": "SH-sy5y cells in iron-rich medium: hydroxyl radical, iron and cell survival", "format": "cell-based, human", "details": "1.5 μM peptide; SEM and flow cytometry"}, "[5]": {"system": "SN mice", "experiment": "TUNEL assay of neuronal necrosis in brain", "format": "in vivo, Kunming mouse", "details": "intracardiac weekly, versus untreated SN mice", "method_in_brief": "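Senescent 25-month-old Kunming mice were picked by water maze, TUNEL and blood assays and given 200 μL of 20 μM peptide intracardially each time. Frozen brain sections sat 1 h in Na-HEPES, then 10 mM H2O2 and […]. After PBS wash and 0.1% Triton X-100, TUNEL mix ran 1 h at 37°C in the dark; some sections were DAB-stained. Bright/brown spots were scored necrotic.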"}, "[6]": {"experiment": "Isothermal titration calorimetry of FeCl3 with 5-YHEDA", "details": "ITC, 200 μM 5-YHEDA, 1000 μM FeCl3, one-site binding model"}},
  "data": [
    {"substance": "YHEDAYHEDAYHEDAYHEDAYHEDA [5-YHEDA]", "values": [
      {"measurement": "iron and radical levels in the brain (Fig. 5I)", "setting": "[1]", "result": "nearly the same as those in the untreated SN mice"},
      {"measurement": "entry into brain (anti-5-YHEDA immunohistochemical staining of brain slices)", "setting": "[2]", "result": "no staining was observed"},
      {"measurement": "solubility", "setting": "[3]", "result": "soluble"},
      {"measurement": "survival of SH-sy5y cells in iron-rich medium", "setting": "[4]", "result": "many of the SH-sy5y cells cultured in iron-rich medium survived"},
      {"measurement": "neuronal necrosis in the SN brain (TUNEL)", "setting": "[5]", "result": "did not prevent neuronal damage"},
      {"measurement": "Gibbs energy lost after FeCl3 titration (ΔG)", "setting": "[6]", "result": 8973, "unit": "kcal/mol"}
    ]}
  ]
}
